Experimental data from different studies.
Target: Rho-associated protein kinase 2 (ROCK2, Homo sapiens, UniProt O75116)

| Compound | observed | method | tested at | remaining binding [%] |
| --- | --- | --- | --- | --- |
| CN1CCN(c2cnc3c(C4CCN(C(=O)c5ccc(OC(F)(F)F)cc5N)CC4)ncnc3c2)CC1 | cell-free assay | competition with immobilised ligand | 1 µM | 100 |
| c1cncc(-c2cccc(Nc3nccc(NC4CCCCC4)n3)c2)c1 | binding | competition with immobilised ligand | 10 µM | 25 |
| COc1ccnn2ncc(-c3ccnc(N(C)C)n3)c12 | binding |  | 1 µM | 100 |
| O=C(Nc1c[nH]nc1C(=O)NC1CCNCC1)c1cc(F)cc(F)c1 | binding | competition with immobilised ligand | 1 µM | 88 |
| CN(CCCC(F)(F)F)c1nccc(-c2cnn3ncccc23)n1 | binding |  | 1 µM | 100 |
| FC(F)(F)Oc1cccc(-c2cnc3ccc(-c4ccncc4)nn23)c1 | binding | competition with immobilised ligand | 5 µM | 42 |
| N[C@H]1CCN(c2nccc(-c3cnn4ncccc34)n2)C1 | binding |  | 1 µM | 100 |
| CC(C)(C)c1ccc(-c2nc(CBr)nn2-c2cccc(O)c2)cc1 | cell-free assay | competition with immobilised ligand | 10 µM | 58 |
| N#CC1(c2ccccn2)CCN(Cc2cc(C(=O)N3CCCC3)c(=O)n3ccccc23)CC1 | cell-free assay | competition with immobilised ligand | 1 µM | 72 |
| Cc1cnc(Nc2ccc(C(=O)N3CCC(N4CCCC4)CC3)cc2)nc1-c1cc2ccccc2s1 | binding | competition with immobilised ligand | 1 µM | 11 |
| CC(=O)N1CCC(c2ccc(C(=O)NC(=N)N)cc2C(F)(F)F)CC1 | cell-free assay | competition with immobilised ligand | 1 µM | 100 |
| C[C@@H]1CN(c2ccc3ncc(-c4ccc5[nH]nc(C6CC6)c5c4)n3n2)C[C@H](C)O1 | binding | competition with immobilised ligand | 0.5 µM | 21 |
| O=C(c1ccc(Nc2ncc(Cl)c(-c3cc4ccccc4s3)n2)cc1)N1CCC(N2CCCC2)CC1 | binding | competition with immobilised ligand | 1 µM | 7.2 |
| C[C@@H](c1ccc(-n2cnc3c(N)ncnc32)cc1)N1CCc2nn(C)c(Cc3ccccc3)c2C1=O | binding | competition with immobilised ligand | 0.1 µM | 77 |
| N#Cc1ccccc1CSc1nnc2c(n1)[nH]c1ccccc12 | binding | competition with immobilised ligand | 10 µM | 80 |
| c1cnn2ncc(-c3ccnc(N4CCC45COC5)n3)c2c1 | binding |  | 1 µM | 70 |
| Cn1cc(Cl)c2c(Oc3c(F)cc(Nc4cc(Cl)nc(N)n4)cc3F)ccnc21 | cell-free assay | competition with immobilised ligand | 0.1 µM | 83 |
| O=C(c1ccc(Nc2nccc(-c3cc4ccccc4s3)n2)cc1)N1CCC(N2CCCC2)CC1 | binding | competition with immobilised ligand | 1 µM | 7.4 |
| C[C@H](c1cccc(C#N)c1)n1cc(Cl)cc(C(N)=O)c1=N | cell-free assay | competition with immobilised ligand | 1 µM | 94 |
| CN(C)c1nccc(-c2cnn3ncccc23)n1 | binding |  | 1 µM | 84 |
| Cc1nc(N2CC[C@@H](O)C2)ncc1-c1cc(C(F)(F)F)cc2[nH]ncc12 | binding | competition with immobilised ligand | 1 µM | 77 |
| COc1cnc(Nc2cccc(S(N)(=O)=O)c2)nc1N1CCN(c2ccccc2)CC1 | binding | competition with immobilised ligand | 1 µM | 90 |
| CN(C)C(=O)Cn1cc(-c2nc(C3(c4ccc(-c5cnc(N)nc5)cc4)CC3)no2)cn1 | cell-free assay | competition with immobilised ligand | 1 µM | 89 |
| Cc1cnn2ncc(-c3ccnc(N(C)C)n3)c2c1 | binding |  | 1 µM | 95 |
